Screening results from PubChem.
KCNQ1 act: potentiators or activators of KCNQ1 channel, primary screen, cell-based, thallium flux, high-throughput. Potassium voltage-gated channel subfamily KQT member 1 (Homo sapiens), P51787. CHO-K1 KCNQ1, thallium flux FluxOR fluorescence; hits give high values. B-score at 10 µM. 310,000 compounds, 0.35% hits. AID 2648, 2010;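 active = fluorescence ratio B-score, a plate-corrected score, at least three library SD, with initial intensity B-score within 5 SD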
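Material: CHO-K1 cells stably expressing KCNQ1. Medium: assay buffer for compound exposure, DMSO matched across wells. Reagent: K+/Tl+ depolarizing stimulus. Compound dosing: single-concentration screen. Times: 37 °C overnight plating, 90-min dark dye load, 20-min compound pretreatment. Technique: FluxOR Tl+ flux fluorescence.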
hERG protect: hERG rescue from dofetilide block, primary screen, cell-based, CHO-hERG, FluxOR thallium flux, dofetilide IC70 | activation (rescue from dofetilide block), less the hit threshold, % at 10 µM | 310,000 compounds, 0.51% hits | AID 1511, 2009 | dofetilide IC70 present;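 active = activation above the mean of controls blocked by dofetilide plus 5 SD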;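 note: thallium influx through hERG after potassium depolarization seen as dye fluorescence rise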
Kir21 block: inhibitors of mouse Kir2.1 inward-rectifier potassium channel; Inward rectifier potassium channel 2 (Mus musculus), P35561; HEK293-Kir2.1, FluxOR thallium flux fluorescence; hits give low values; B-score at 10 µM; 310,000 compounds, 0.85% hits;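 active = fluorescence ratio B-score at or below minus 3 SD of library scores, with starting-brightness B-score within 2 SD, cut at about -4.2 in these data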;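 note: channel flux triggered by added potassium and thallium sulfate stimulus; B-score of peak minus minimum fluorescence over baseline after thallium stimulus; more negative B-score means stronger Kir2.1 block with less thallium influx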
Target sequence (P35561 whole entry, looked up): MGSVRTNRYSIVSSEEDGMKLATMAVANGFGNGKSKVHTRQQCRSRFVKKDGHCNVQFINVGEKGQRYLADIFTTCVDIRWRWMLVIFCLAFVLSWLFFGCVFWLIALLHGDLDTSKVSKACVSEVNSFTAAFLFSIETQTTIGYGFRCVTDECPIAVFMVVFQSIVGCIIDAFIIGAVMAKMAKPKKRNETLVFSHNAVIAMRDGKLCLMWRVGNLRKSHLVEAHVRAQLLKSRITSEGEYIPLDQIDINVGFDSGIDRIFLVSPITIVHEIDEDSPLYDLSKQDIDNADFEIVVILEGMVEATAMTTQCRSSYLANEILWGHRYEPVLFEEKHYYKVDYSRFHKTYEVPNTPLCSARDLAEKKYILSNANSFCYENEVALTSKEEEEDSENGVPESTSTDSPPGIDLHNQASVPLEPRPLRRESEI
KCNK9 block: KCNK9 potassium channel inhibitors, primary screen, HEK293 cells, thallium flux | AID 488922, 2010 | 310,000 compounds, 1.2% hits | B-score at 10 µM | FluxOR thallium flux fluorescence; hits give low values;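 active = ratio B-score over 3 SD below the library mean, with starting fluorescence within 5 SD of its mean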;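 note: negative B-score means less thallium flux so channel inhibition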
KCNK3 block: human KCNK3 channel inhibitors, primary screen, CHO cells, FluxOR thallium flux, B-score. Potassium channel subfamily K member 3 (Homo sapiens), O14649. FluxOR fluorescence; hits give low values. B-score at 10 µM. 340,000 compounds, 0.84% hits. AID 602410, 2012;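 active = B-score under library mean minus 4 SD, starting fluorescence ratio at most library mean plus 5 SD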;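 note: more negative B-score means stronger inhibition of thallium flux through KCNK3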
KCNQ1 inh: inhibitors of human KCNQ1 channel, primary screen, cell-based, thallium flux, high-throughput | Potassium voltage-gated channel subfamily KQT member 1 (Homo sapiens), P51787 | CHO-K1 KCNQ1, FluxOR thallium flux fluorescence; hits give high values | B-score at 10 µM | 310,000 compounds, 1.3% hits;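 active = compounds whose thallium flux B-score, printed positive for inhibition, exceeds three library SD while starting fluorescence stays within three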;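 note: channel opened by potassium depolarization with thallium stimulus after 20 min compound exposure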
KCNK9 inh conf: KCNK9 potassium channel inhibitors, confirmation, HEK293 cells, thallium flux, duplicate. shares compounds with KCNK9 block. FluxOR thallium flux fluorescence. inhibition, % at 10 µM. 4,900 compounds, 43% hits;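 active = thallium signal inhibited by more than 5 SD of the compound-free buffer control wells, on both duplicate plates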
Kir2-1 spec: mouse Kir2.1 channel inhibition, confirmation, selectivity assay for KCNK9 modulator project, cell-based, HEK293, thallium flux | inhibition, % at 10 µM | Kir2.1 cells, FluxOR thallium flux fluorescence | shares compounds with KCNK9 block | 4,900 compounds, 4% hits;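 active = thallium signal drop more than 5 SD beyond the mean of the no-compound control wells, seen in both duplicate plates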;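 note: signal is fluorescence rise after thallium addition divided by baseline fluorescence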
HEK293 Tl ctr: thallium flux in non-induced HEK293 cells, confirmation, counter-screen for KCNK9 inhibitor project, cell-based, second counter screen, non-induced KCNK9-HEK293 | 4,900 compounds, 40% hits | inhibition, % at 10 µM | AID 492997, 2010 | shares compounds with KCNK9 block | FluxOR thallium flux;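 active = thallium signal drop beyond 5 SD of the untreated control mean, on both duplicate plates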
Each line names hits and unclear results; the compound was inactive in the other large screens (follow-up assays come after a bar, where shown). The list is not random: actives were taken first. Their share in the collection is about 3.8%.

O=C(c1ccc(Cl)cc1[N+](=O)[O-])N(Cc1ccccc1)Cc1ccccc1	none (no result: KCNK3 block)
O=C(Cn1c(=O)n(CC(=O)NCc2ccccc2)c2ccccc21)NCc1ccccc1	none
O=C(Cc1coc2cc3c(cc12)CCC3)NC1CCCCCCC1	none
Cc1ccc(NC(=S)NNC(=O)c2cccc([N+](=O)[O-])c2)cc1Cl	KCNQ1 inh 8 | KCNK9 inh conf inactive | Kir2-1 spec inactive | HEK293 Tl ctr inactive
Cc1nnc(SCc2ccccc2)nc1-c1ccccc1	none | KCNK9 inh conf inactive | Kir2-1 spec inactive | HEK293 Tl ctr inactive
Cc1nn(CC2CC2)c(=O)n1-c1ccc(Oc2ccccc2)cc1	none | KCNK9 inh conf inactive | Kir2-1 spec inactive | HEK293 Tl ctr inactive
COc1ccc(Cc2nc3ccc(C(=O)N(C)CCn4ccnc4)cc3o2)cc1OC	none
CCc1nc(N)nc(N)c1-c1ccc(N(C)Cc2ccccc2)c([N+](=O)[O-])c1	none (no result: KCNQ1 act, hERG protect, Kir21 block, KCNK9 block, KCNQ1 inh)
Cc1cc(C(=O)CSc2nnc(-c3ccccc3F)o2)c(C)n1Cc1cccs1	none
Cc1onc(-c2c(Cl)cccc2Cl)c1C(N)=O	none
O=C(CCc1nc2ccccc2s1)OCc1ccccc1	none | KCNK9 inh conf inactive | Kir2-1 spec inactive | HEK293 Tl ctr inactive
Cc1ccc(C(=O)N/N=C2\SCC(=O)N2c2cc(C)ccc2C)cc1	none | KCNK9 inh conf inactive | Kir2-1 spec inactive | HEK293 Tl ctr inactive
Cc1cc(NC(=O)CSCC(=O)Nc2cc(Cl)ccc2N2CCN(C)CC2)no1	none (no result: KCNQ1 act, hERG protect, Kir21 block, KCNK9 block, KCNQ1 inh)
CCCCN(C(=O)c1cccc2c(=O)c(C)c(-c3ccccc3)oc12)c1ccccc1	KCNK9 block -10 | KCNK9 inh conf 40% | Kir2-1 spec inactive | HEK293 Tl ctr 34%
Cc1ccc(C)c(NC(=S)NCCN(C2CCCCC2)C2CCCC2)c1	none
COC(=O)c1cccc2c(C(=O)O)cc(-c3ccccc3)nc12	none (no result: KCNQ1 act, hERG protect, Kir21 block, KCNK9 block, KCNQ1 inh)
COc1ccc(C(=O)/C(=C/O)N=Nc2ccc(F)cc2)cc1	KCNK9 block -12 | KCNK9 inh conf inactive | Kir2-1 spec inactive | HEK293 Tl ctr inactive
CN(C)c1ccc2c(c1)Sc1cc(N(C)C)ccc1N2C(=O)c1ccccc1	KCNQ1 inh 6 | KCNK9 inh conf inactive | Kir2-1 spec inactive | HEK293 Tl ctr inactive
O=C(OC1CO[C@H]2O[C@@H]1[C@H](OC(=O)c1ccccc1)[C@H]2OC(=O)c1ccccc1)c1ccccc1 (some centres undefined)	none | KCNK9 inh conf inactive | Kir2-1 spec inactive | HEK293 Tl ctr inactive
CCOC(=O)c1c(NC(=O)C(C)OC(=O)C2=COCCO2)sc2c1CCCC2 (centres undefined)	none (no result: KCNQ1 act, hERG protect, Kir21 block, KCNK9 block, KCNQ1 inh)
O=[N+]([O-])c1ccc(CSc2nnc(SCc3ccc(Cl)cc3)s2)cc1	KCNK9 block -9.31 | KCNK9 inh conf 45.0% | Kir2-1 spec inactive | HEK293 Tl ctr 45.5%
CCCCNC(=O)c1onc(CSc2ccc(F)cc2)c1C(=O)NCCCC	none | KCNK9 inh conf inactive | Kir2-1 spec inactive | HEK293 Tl ctr inactive
COc1ccc(C)cc1NC(=O)C(OC(=O)CNC(=O)c1cccc(F)c1)c1ccccc1 (centres undefined)	none
